The source made the active and inactive calls. The rule behind the calls is not given here.

In data set [1] the test system is dengue virus type 2. In words: Inhibition of NS4B in Dengue virus 2 NGC infected in human HuH7 replicon cells lysates at 10 ujM incubated for 48 hrs by SDS-PAGE based pull down assay. In kind it is subcellular. Particulars: Lysate. The gist of the method:
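Huh7 cells, 4×10⁶ per T-75, infected next day with DENV-2 NGC at MOI 2.0 with 10 µM biotinylated probe, or 0.25% DMSO, for 48 h at 37 °C. Lysis in 20 mM Tris-HCl pH 7.5, 100 mM NaCl, 0.5% DDM with protease inhibitors. Lysate spiked with compound to 100 µM final, then streptavidin magnetic beads at 4 °C overnight. Bead eluates resolved on 12% SDS-PAGE; NS4B detected by anti-NS4B monoclonal Western blot.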

The nature of data set [2]: Cytotoxicity in human HuH7 replicon cells infected with Dengue virus 2 NGC assessed as reduction in cell viability incubated for 48 hrs by Cell-titer-Glo reagent based assay. On the set-up: species or system Huh-7. The essentials: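 Huh7 cells or Huh7 replicon cells plated, then held at 37 °C with 5% CO₂ overnight. Exposed to 2-fold serial compound dilutions for 48 h, in duplicate. Viability read with CellTiter-Glo and normalized to 0.45% DMSO wells set at 100%. CC50 from four-parameter logistic fit.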

Another data set relates to dengue virus type 3. In words: Antiviral activity against Dengue virus 3 D3MY05-34640 infected in human HuH7 replicon cells expressing Renilla luciferase and neomycin-resistance genes assessed as reduction in viral replication incubated for 48 hrs by luciferase reporter replicon-based assay. The data set is classed as functional, organism-based. To be noted: D3MY05-34640, Huh-7, 48 h. The gist of the method: (§1)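 Huh7 cells stably carrying a Renilla luciferase/neomycin-resistance replicon (DENV-1 WestPac, DENV-2 NGC, DENV-3 D3MY05-34640 or DENV-4 D4MY01-22713). Cells seeded at 10k per well and incubated overnight at 37 °C, 5% CO2. Then exposed to 2-fold serial compound dilutions for 48 h, in duplicate. Luciferase read with a live-cell substrate. EC50 from four-parameter logistic fit.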

Data set [3] concerns dengue virus type 2. In words: Antiviral activity against Dengue virus 2 NGC infected in human HuH7 replicon cells expressing Renilla luciferase and neomycin-resistance genes assessed as reduction in viral replication incubated for 48 hrs by luciferase reporter replicon-based assay. The data set is classed as functional, organism-based. Particulars: Huh-7, 48 h. The essentials: as §1

The test system of a further data set is dengue virus type 4. In words: Antiviral activity against Dengue virus 4 D4MY01-22713 infected in human HuH7 replicon cells expressing Renilla luciferase and neomycin-resistance genes assessed as reduction in viral replication up to 10 uM incubated for 48 hrs by luciferase reporter replicon-based assay. In kind it is functional, organism-based. The essentials: as §1

A further data set concerns dengue virus type 1. Nature of the data set: Antiviral activity against Dengue virus 1 WestPac infected in human HuH7 replicon cells expressing Renilla luciferase and neomycin-resistance genes assessed as reduction in viral replication up to 10 uM incubated for 48 hrs by luciferase reporter replicon-based assay. In kind it is functional, organism-based. The gist of the method: as §1

`C[C@@H](c1ccc(Cl)cc1)n1nnc2c1NC(=O)C[C@@]21C(=O)N(CCOC(=O)CCCCCCCNC(=O)CCCC[C@@H]2SC[C@@H]3NC(=O)N[C@@H]32)c2ccc(Cl)cc21`: in the data set with dengue virus type 2 [1], the inhibition result was “inactive”. In data set [2], the half-maximal cytotoxic concentration (CC50) at 48 h is over 10000 nM. Further, the EC50 in the data set on dengue virus type 3 and with dengue virus type 2 [3] was over 5000 nM in each case.
On to `C[C@@H](c1ccc(Cl)cc1)n1nnc2c1NC(=O)C[C@]21C(=O)N(CCOC(=O)CCCCCCCNC(=O)CCCC[C@@H]2SC[C@@H]3NC(=O)N[C@@H]32)c2ccc(Cl)cc21`, for which, in the data set with dengue virus type 2 [1], the inhibition result is “Active”. The result with dengue virus type 4 and with dengue virus type 1 was inactive. Further, in data set [2], the CC50 at 48 h is over 10000 nM. Also, the 50% effective concentration (EC50) in the data set with dengue virus type 3 turned out to be 16.7 nM; in the data set on dengue virus type 2 [3] it was 41.4 nM.

Values taken from ChEMBL document CHEMBL4414551, “Design, Synthesis, and Biological Evaluation of Substituted 4,6-Dihydrospiro[[1,2,3]triazolo[4,5-b]pyridine-7,3'-indoline]-2',5(3H)-dione Analogues as Potent NS4B Inhibitors for the Treatment of Dengue Virus Infection” (J Med Chem, 2019).
